A short description of data set [1]: (§1) Inhibition of LPS-induced NF-kappaB activation in mouse RAW264.7 cells after 24 hrs by SEAP reporter assay. The format is cell-based. The following applies: RAW264.7, 24 h. In outline: (§2)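 RAW264.7 cells carrying a reporter plasmid with eight κB copies driving SEAP; seeded 5 × 10^4 cells/well, 3 h at 37 °C, then test agent at various concentrations plus LPS (1 µg/mL) for 24 h. Supernatant heated 65 °C 5 min, mixed with SEAP buffer (diethanolamine, MgCl2, L-homoarginine) 10 min 37 °C, then p-nitrophenyl phosphate at 37 °C; A405. IC50 values; means ± SD of six independent experiments.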

The test system of data set [2] is RAW264.7. As to the kind of experiment: Inhibition of LPS-induced NO production in mouse RAW264.7 cells after 24 hrs by Griess method. The format is functional, cell-based. The conditions noted are these: RAW264.7, 24 h. In outline:
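RAW264.7 cells at 1 × 10^5 cells/well, 3 h incubation, then LPS (1 µg/mL) for 24 h with or without test agent. Supernatant nitrite measured as NO readout by Griess reaction (equal volume of 0.1% N-(1-naphthyl)ethylenediamine/1% sulfanilamide in 5% phosphoric acid); absorbance 570 nm. IC50 values; means ± SD of six independent experiments.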
Background: Nitrite, measured by Griess reagent, commonly stands in for NO production.

Data set [3] relates to RAW264.7. The data set is described as §1. The format is cell-based. The essentials:
as §2

In data set [4] the test system is RAW264.7. In words: Cytotoxicity against mouse RAW264.7 cells upto 3 uM by MTT assay. The data set is classed as cell-based.

A word on the IC50: it is the concentration at which inhibition is half-maximal. A high value points to weaker potency.

With `C=C1C(=O)O[C@@H]2C3O[C@]3(C)CC/C=C(\C)CC[C@@H]12` (some centres undefined), the IC50 was 2340 nM in data set [1] and 2010 nM in the data set with RAW264.7 [2].

In the case of `C=C1C(=O)[C@@]23[C@H](O)C[C@@H]4C(C)(C)CC[C@@H](OC(C)=O)[C@@]4(C)[C@@H]2CC[C@@H]1[C@H]3O`, the IC50 in data set [1] turned out to be 420 nM; with RAW264.7 [2], 470 nM. The Activity result in the data set with RAW264.7 [3] is “Dose-dependent effect”; in the data set with RAW264.7 [4], “Non-toxic”.

In the data set on RAW264.7 [2], `N=C(N)NN` [PIMAGEDINE] had an IC50 of 4060 nM.

Regarding `C=C1C(=O)[C@@]23[C@H](O)C[C@@H]4C(C)(C)CCC[C@@]4(C)[C@@H]2CC[C@@H]1[C@H]3O`, the IC50 is 110 nM in data set [1] and 260 nM in the data set with RAW264.7 [2]. The Activity result in the data set with RAW264.7 [3] was “Dose-dependent effect”; in the data set with RAW264.7 [4], “Non-toxic”.

Take `C=C1C(=O)[C@]23C[C@H]1CC[C@H]2[C@]1(C)CCC[C@](C)(COC(C)=O)[C@H]1C[C@H]3O`: the 50% inhibitory concentration (IC50) was 100 nM in data set [1] and 210 nM in the data set with RAW264.7 [2]. Further, the values for the Activity entry with RAW264.7 [3] and in the data set with RAW264.7 [4] were “Dose-dependent effect” and “Non-toxic”, respectively.

In the case of `C=C1C(=O)[C@@]23[C@H](O)C[C@@H]4[C@@](C)(COC(C)=O)CCC[C@@]4(C)[C@@H]2CC[C@@H]1[C@H]3O`, the half-maximal inhibitory concentration (IC50) in data set [1] stood at 70 nM; in the data set with RAW264.7 [2] it was 150 nM. Moreover, the values for the Activity result in the data set on RAW264.7 [3] and in the data set on RAW264.7 [4] were “Dose-dependent effect” and “Non-toxic”, respectively.

Source of the values: ChEMBL document CHEMBL1147217, “ent-Kaurane diterpenoids from croton tonkinensis inhibit LPS-induced NF-kappaB activation and NO production” (J Nat Prod, 2003).
